The values that follow come from ChEMBL document CHEMBL1148340 (J Med Chem, 2004).

Series [1] concerns the target T1, Human immunodeficiency virus type 1 reverse transcriptase (Human immunodeficiency virus 1, UniProt Q72547). Description: Inhibitory concentration against wild type HIV-1 reverse transcriptase (RT) using poly rC.dG as the template or primer. In a few lines:
(§1)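 Recombinant HIV-1 RT (IIIB-derived) or Glu138Lys mutant. Buffer: 50 mM Tris-HCl pH 7.8, 5 mM DTT, 150 mM KCl, 5 mM MgCl₂, 500 μM EDTA, 0.06% Triton X-100, with BSA. Incubated 37 °C, 30 min, then TCA/pyrophosphate precipitation on ice.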

Series [2] deals with T1, Human immunodeficiency virus type 1 reverse transcriptase. Description: Inhibitory concentration against wild type HIV-1/138Lys reverse transcriptase (RT) using [3H]dGTP as a radioligand. An outline of the steps:
as §1

Series [3] has as its system CCRF-CEM. Description: Effective concentration required to inhibit HIV-2 induced cytopathicity in human CEM cell lines. The class given is functional, cell-based. In a few lines: (§2)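 CEM cells at 4 × 10⁵/mL were infected with HIV-1 or HIV-2 at ~100 CCID₅₀ per mL. The cells were mixed 1:1 with serial compound dilutions. Giant cell formation was scored microscopically after 4 days. EC₅₀ is the concentration that inhibited virus-induced cytopathicity by 50%.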

Series [4] is described as follows: Partition coefficient (logP). Type of series: physicochemical. The note with it: octanol/water.
Series [5] deals with MT4. Description: Cytostatic concentration required to reduce MT-4 cell viability in mock-infected cell cultures. As to conditions: Homo sapiens. Type of series: functional. In a few lines: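 Mock-infected MT-4 cells at 3 × 10⁵/mL were exposed to compound dilutions. Viable cells were counted by trypan blue exclusion. CC₅₀ is the concentration that reduced the number of viable cells by 50%.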

In series [6] the test system is MT4. Description: Effective concentration required to inhibit HIV-1 induced cytopathicity in human MT-4 cell lines. The class given is functional, cell-based. In a few lines: (§3)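 MT-4 cells at 3 × 10⁵/mL were infected with HIV-1 or HIV-2 at ~100 CCID₅₀ per mL and mixed 1:1 with compound dilutions. After 5 days, HIV-induced cytopathicity was recorded by trypan blue dye exclusion. EC₅₀ is the concentration that reduced virus-induced loss of cell viability by 50%.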

Series [7] concerns CCRF-CEM. Description: Effective concentration required to inhibit HIV-1 induced cytopathicity in human CEM cell lines. The class given is functional, cell-based. An outline of the steps: as §2
In general terms: Damage to the host cells serves as the signal in cytopathic effect assays.

The test system of series [8] is CCRF-CEM. Description: Cytostatic concentration required to inhibit proliferation of CEM cells. The class given is functional. As to conditions: Homo sapiens. An outline of the steps: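 CEM cells were cultured with serial compound dilutions alongside the antiviral assay. CC₅₀ is the concentration that inhibited cell proliferation by 50%.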
The subject of series [9] is CCRF-CEM. Description: Effective concentration required to inhibit HIV-1E138K induced cytopathicity in human CEM cell lines.
The subject of series [10] is MT4. Description: Effective concentration required to inhibit HIV-2 induced cytopathicity in human MT-4 cell lines. The class given is functional, cell-based. An outline of the steps: as §3
Series [11] has as its system Human immunodeficiency virus 1. Description: Anti-HIV activity against PFA-resistant mutant HIV-1W88G strain in P4/R5 cells. Type of series: functional, organism-based. The note with it: Human immunodeficiency virus 1, P4/R5. In a few lines: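 HeLa-derived P4/R5 reporter cells (stable Tat-activated β-galactosidase under HIV LTR), 5×10^4 cells/mL, infected with HIV-1 LAI or W88G at MOI 0.05 TCID₅₀/mL. Drug added in 2- or 3-fold dilutions, in triplicate. At 48 h, lysis buffer and luminescent substrate added and β-galactosidase read by luminometer. EC₅₀ given as mean ± SD of five independent experiments (three in one case).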

Series [12] deals with Human immunodeficiency virus 1. Description: Anti-HIV activity against wild type HIV-1(LAI) strain in P4/R5 cells. The note with it: Human immunodeficiency virus 1, P4/R5.

pEC50, pIC50: −log10 of the molar value.

The pIC50 is the negative decadic logarithm of the IC50, by convention in mol/L. Read a high pIC50 as a low IC50. As to `Cc1cn([C@@H]2O[C@H](CO[Si](C)(C)C(C)(C)C)[C@@]3(OS(=O)(=O)C=C3N)[C@H]2O[Si](C)(C)C(C)(C)C)c(=O)n(C)c1=O`, the values for the pIC50 in series [1] and in series [2] were 5.51 and less than 4.00, respectively.
The term pEC50 denotes the EC50 on a negative log10 scale, so that one unit is a factor of ten. A low value points to a high EC50. One may read the logP as the decadic logarithm of the partition coefficient of the neutral form, usually between octanol and water. A higher logP goes with a more lipophilic compound. One may read the CC50 as the concentration that lowers cell viability or growth by half. A high value points to lower toxicity to the cells. For the molecule `CCOC(=O)P(=O)(O)OCCCn1c(=O)c(C)cn([C@@H]2O[C@H](CO[Si](C)(C)C(C)(C)C)[C@@]3(OS(=O)(=O)C=C3N)[C@H]2O[Si](C)(C)C(C)(C)C)c1=O`, the pEC50 with CCRF-CEM [3] is less than 4.30; in the series on MT4 [6] it was 5.37; with CCRF-CEM [7], 5.67; in the series with CCRF-CEM [9], 4.60; in the series on MT4 [10], less than 4.30. In [4], this molecule had a logP of 4.01. For the same molecule, the CC50 in the series with MT4 [5] was 84.3 µM; with CCRF-CEM [8], 135 µM. Also, the pIC50 in series [1] is 5.20; in series [2], 3.53.
On to `COC(=O)P(=O)(O)OCCCn1c(=O)c(C)cn([C@@H]2O[C@H](CO[Si](C)(C)C(C)(C)C)[C@@]3(OS(=O)(=O)C=C3N)[C@H]2O[Si](C)(C)C(C)(C)C)c1=O`, for which the pEC50 is less than 4.30 with CCRF-CEM [3]; 4.70 in the series with MT4 [6]; 5.35 in the series with CCRF-CEM [7]; less than 4.30 with CCRF-CEM [9]; less than 4.30 with MT4 [10]. The logP in [4] stood at 4.01. Further, the values for the CC50 in the series with MT4 [5] and with CCRF-CEM [8] were 55.5 µM and 146 µM, respectively. The results for the pIC50 in series [1] and in series [2] were 5.33 and 3.40, respectively.
Turning to `Cc1cn([C@@H]2O[C@H](CO[Si](C)(C)C(C)(C)C)[C@@]3(OS(=O)(=O)C=C3N)[C@H]2O[Si](C)(C)C(C)(C)C)c(=O)n(CCCOP(=O)(O)C(=O)O)c1=O`, the pEC50 in the series with CCRF-CEM [3] is less than 4.30; in [11] it was 6.80; in [12] it was 6.52; in the series on MT4 [6], 6.09; in the series with CCRF-CEM [7], 6.33; with CCRF-CEM [9], no more than 4.30. For the same molecule, the pEC50 in the series on MT4 [10] is less than 4.30. In [4], this molecule came in with a logP of 0.63. The CC50 in the series on MT4 [5] came to 111 µM; in the series with CCRF-CEM [8] it was 178 µM. The pIC50 in series [1] was 5.43; in series [2] it was 3.36.
Regarding `Cc1cn([C@@H]2O[C@H](CO[Si](C)(C)C(C)(C)C)[C@@]3(OS(=O)(=O)C=C3N)[C@H]2O[Si](C)(C)C(C)(C)C)c(=O)n(CCCOP(=O)(O)C(=O)OCc2ccccc2)c1=O`, the pEC50 with CCRF-CEM [3] is less than 4.30; with MT4 [6] it was 5.90; in the series on CCRF-CEM [7], 5.52; in the series on CCRF-CEM [9], 4.70; in the series on MT4 [10] it was less than 4.30. The molecule also yielded a logP in series [4] of 5.02. Further, the CC50 with MT4 [5] turned out to be 84 µM; in the series with CCRF-CEM [8], 138 µM. The figures for the pIC50 in [1] and in series [2] were 5.42 and 3.51, respectively.
Consider `COC(=O)P(=O)(OC)OCCCn1c(=O)c(C)cn([C@@H]2O[C@H](CO[Si](C)(C)C(C)(C)C)[C@@]3(OS(=O)(=O)C=C3N)[C@H]2O[Si](C)(C)C(C)(C)C)c1=O` (some centres not stated), for which the pEC50 was less than 4.30 with CCRF-CEM [3]; 6.55 with MT4 [6]; 7.10 in the series with CCRF-CEM [7]; less than 5.00 in the series on CCRF-CEM [9]; less than 5.00 with MT4 [10]. For the same molecule, the logP in [4] was 7.12. Moreover, the CC50 with MT4 [5] is 18.4 µM; in the series on CCRF-CEM [8], 20.9 µM. Further, the pIC50 in series [1] was 4.96; in series [2] it was less than 3.30.
Take `Cc1cn([C@@H]2O[C@H](CO[Si](C)(C)C(C)(C)C)[C@@]3(OS(=O)(=O)C=C3N)[C@H]2O[Si](C)(C)C(C)(C)C)c(=O)n(CCCO)c1=O`: the pEC50 in the series on CCRF-CEM [3] was less than 5.00; in [11] it was 7.57; in series [12] it was 7.37; with CCRF-CEM [9], less than 5.70; in the series on MT4 [10] it was less than 5.70. Also, the logP in series [4] was found to be 2.26. In the series with MT4 [5], this molecule yielded a CC50 of 3.86 µM. The pIC50 in [1] was 5.09; in series [2], less than 4.00.
Regarding `O=C(O)P(=O)(O)O` [FOSCARNET], the pEC50 was 3.98 in the series with CCRF-CEM [3]; less than 3.52 in series [11]; 4.36 in series [12]; 3.88 with MT4 [6]; 3.92 in the series with CCRF-CEM [7]; 4.06 in the series on CCRF-CEM [9]. The pEC50 in the series on MT4 [10] is 3.85. In [4], this molecule registered a logP of -0.56. The same molecule had a CC50 in the series on MT4 [5] of 230 µM.
